ChEMBL document CHEMBL4825692, “Benzofuranyl-2-imidazoles as imidazoline I2 receptor ligands for Alzheimer's disease” (Eur J Med Chem, 2021)
Active and inactive are the calls of the source. No cut-off for these calls is given here.

Key:
[1] = Displacement of [3H]2-BFI from imidazoline I2 receptor low affinity site in Swiss mouse brain cerebral cortex membrane measured after 45 mins by liquid scintillation counting spectrometry
[2] = Stability in human plasma assessed as compound remaining after 6 hrs; format: ADME, cell-free; conditions: read-out: Stabilty
How it was run: (§1)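 Pooled human plasma from healthy donors, sampled at 0, 1, 2 and 6 h, reported as percentage of parent remaining.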

[3] = Stability in human plasma assessed as compound remaining after1 hrs; format: ADME, cell-free; conditions: read-out: Stabilty
How it was run: as §1

Mus musculus [4] = assay: Antialzheimer activity in 5xFAD transgenic Alzheimer disease mouse model assessed as increase in GPX1 expression at 1 mg/kg/day by Western blot analysis
[5] = Displacement of [3H]clonidine from imidazoline I1 receptor low affinity site in rat hypothalamic membranes measured after 30 mins by liquid scintillation counting spectrometry; format: cell membranes, Hypothalamus, Membrane
[6] = AUC (0 to t) in CD-1 mouse at 10 mg/kg, po measured after 24 hrs by HPLC/UV-VS analysis; format: ADME, organism-based; design: route oral, time 24 hrs, dose 10 mg/kg; conditions: in vivo
How it was run: (§2)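 Male CD1 mice; plasma concentration of drug at 15 min to 24 h after a single oral 10 mg/kg dose, measured by HPLC with UV at 290 nm (calibration 0,025-5 μg/mL, peak area ratio). Non-compartmental analysis of mean concentration–time curves: AUC by trapezoidal rule, Cmax read directly from the mean curve.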

[7] = Plasma protein binding in human assessed as unbound fraction; format: ADME, cell-free
[8] = Displacement of [3H]2-BFI from imidazoline I2 receptor low affinity site in post-mortem human brain frontal cortex membrane two site model measured after 45 mins by liquid scintillation counting spectrometry
Mus musculus [9] = assay: Neuroprotection in naive mouse assessed as reduction in hippocampal FADD protein level at 50 mg/kg, ip by Western blot analysis relative to control; format: functional; design: scale not given: the % may be the effect or the level left
How it was run: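 Adult naive CD-1 mice received one i.p. dose (n = 7) or saline vehicle (2 ml/kg, n = 6) and were killed 1 h later. Hippocampal protein (40 µg) was run on 10% SDS-PAGE, blotted to nitrocellulose and probed with anti-FADD, then ECL. Band IOD densitometry was expressed as % of same-gel vehicle controls, averaged over 2–4 gels per sample.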

[10] = Permeability of compound by PAMPA-BBB assay; format: ADME
[11] = Solubility of compound at pH 4.61; format: physicochemical; conditions: buffer
How it was run: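 Solubility was measured at pH 1.13, 4.61 and 6.97, simulating gastric and intestinal fluids, and classed by European Pharmacopoeia terms.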

Mus musculus [12] = assay: Antialzheimer activity in 5xFAD transgenic Alzheimer disease mouse model assessed as decrease in heme oxygenase 1 expression at 1 mg/kg/day by Western blot analysis
[13] = Solubility of the compound in 1% DMSO solution; format: physicochemical
Cytochrome P450 2D6 = Cytochrome P450 2D6 (Homo sapiens, UniProt P10635); assay: Inhibition of CYP2D6 (unknown origin) at 10 uM; format: ADME
Cytochrome P450 2D6, sequence (P10635 whole entry): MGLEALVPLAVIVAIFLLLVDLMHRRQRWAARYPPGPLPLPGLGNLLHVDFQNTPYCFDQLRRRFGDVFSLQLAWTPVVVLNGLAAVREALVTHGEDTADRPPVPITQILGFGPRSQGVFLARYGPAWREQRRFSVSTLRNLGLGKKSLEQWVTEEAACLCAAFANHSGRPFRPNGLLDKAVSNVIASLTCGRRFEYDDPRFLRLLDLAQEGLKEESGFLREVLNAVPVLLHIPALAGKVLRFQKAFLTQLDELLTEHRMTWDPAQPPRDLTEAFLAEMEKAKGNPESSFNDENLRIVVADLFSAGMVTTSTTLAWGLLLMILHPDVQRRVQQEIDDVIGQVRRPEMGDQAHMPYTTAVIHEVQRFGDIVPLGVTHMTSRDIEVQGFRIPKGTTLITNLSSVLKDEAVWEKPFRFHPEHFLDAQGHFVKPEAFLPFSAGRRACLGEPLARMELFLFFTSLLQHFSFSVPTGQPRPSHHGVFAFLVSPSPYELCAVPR
How it was run: (§3)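 Recombinant human CYP1A2, CYP2C9, CYP2C19, CYP2D6 and CYP3A4 (7-BFC or DBF as probe) were tested with probe substances and fluorescent detection, with test compound at 10 μM.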

[14] = Plasma protein binding in mouse assessed as unbound fraction; format: ADME, cell-free
Cytochrome P450 2C19 = Cytochrome P450 2C19 (Homo sapiens, UniProt P33261); assay: Inhibition of CYP2C19 (unknown origin) at 10 uM; format: ADME
Cytochrome P450 2C19, sequence (P33261 whole entry): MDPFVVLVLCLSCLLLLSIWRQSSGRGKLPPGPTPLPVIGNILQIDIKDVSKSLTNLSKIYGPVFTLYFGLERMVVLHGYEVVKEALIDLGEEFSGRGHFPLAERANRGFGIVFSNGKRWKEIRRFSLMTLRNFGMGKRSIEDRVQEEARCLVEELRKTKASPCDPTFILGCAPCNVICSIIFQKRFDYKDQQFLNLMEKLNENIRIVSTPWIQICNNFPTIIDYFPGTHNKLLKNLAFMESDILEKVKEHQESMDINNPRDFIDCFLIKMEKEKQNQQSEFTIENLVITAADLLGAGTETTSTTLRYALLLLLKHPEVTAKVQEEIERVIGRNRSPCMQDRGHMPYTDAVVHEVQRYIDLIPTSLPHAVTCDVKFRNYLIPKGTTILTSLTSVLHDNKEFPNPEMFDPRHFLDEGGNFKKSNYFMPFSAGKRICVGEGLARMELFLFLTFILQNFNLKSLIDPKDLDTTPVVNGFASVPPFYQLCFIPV
How it was run: as §3

Cytochrome P450 3A4 [15] = target: T1, Cytochrome P450 3A4 (Homo sapiens, UniProt P08684); assay: Inhibition of CYP3A4 (unknown origin) using as 7-BFC as substrate at 10 uM; format: ADME
T1 sequence (P08684 whole entry): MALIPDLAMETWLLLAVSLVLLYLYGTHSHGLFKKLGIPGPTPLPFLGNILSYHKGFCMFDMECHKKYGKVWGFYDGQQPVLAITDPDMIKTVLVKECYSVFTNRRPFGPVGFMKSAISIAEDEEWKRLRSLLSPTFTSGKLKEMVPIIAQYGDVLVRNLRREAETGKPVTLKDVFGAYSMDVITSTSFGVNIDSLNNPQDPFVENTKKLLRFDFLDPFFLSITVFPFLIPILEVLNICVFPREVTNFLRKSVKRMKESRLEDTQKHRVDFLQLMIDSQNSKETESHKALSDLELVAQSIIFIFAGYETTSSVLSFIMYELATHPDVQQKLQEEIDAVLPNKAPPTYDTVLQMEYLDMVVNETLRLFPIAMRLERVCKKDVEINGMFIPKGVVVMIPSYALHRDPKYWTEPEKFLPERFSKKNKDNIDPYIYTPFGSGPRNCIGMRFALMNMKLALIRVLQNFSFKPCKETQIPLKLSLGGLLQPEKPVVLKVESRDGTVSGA
How it was run: as §3

[16] = Displacement of [3H]idazoxan from imidazoline I2 receptor high affinity site in rat brain cerebral cortex membrane measured after 30 mins by liquid scintillation counting spectrometry
Homo sapiens [17] = species on record: Homo sapiens; assay: Displacement of [3H]2-BFI from imidazoline I2 receptor in post-mortem human brain frontal cortex membrane assessed as occupancy at high affinity site measured after 45 mins by liquid scintillation counting spectrometry
[18] = Stability in human plasma assessed as compound remaining after 2 hrs; format: ADME, cell-free; conditions: read-out: Stabilty
How it was run: as §1

[19] = Displacement of [3H]2-BFI from imidazoline I2 receptor in post-mortem human brain frontal cortex membrane one site model measured after 45 mins by liquid scintillation counting spectrometry
[20] = Microsomal stability in human liver microsomes assessed as parent compound remaining after 60 mins; format: ADME, Microsome; conditions: read-out: Stabilty
How it was run: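 Human and mouse microsomes, incubation for 60 min, with percentage of parent compound remaining reported.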

[21] = AUC (0 to infinity) in CD-1 mouse at 10 mg/kg, po measured after 24 hrs by HPLC/UV-VS analysis; format: ADME, organism-based; design: route oral, time 24 hrs, dose 10 mg/kg; conditions: in vivo
How it was run: as §2

Homo sapiens [22] = species on record: Homo sapiens; assay: Selectivity index, ratio of pKi for displacement of [3H]2-BFI from imidazoline I2 receptor in post-mortem human brain frontal cortex membrane to pKi for displacement of [3H]-RX821002 from adrenergic alpha 2 receptor in post-mortem human brain frontal cortex membrane; format: cell membranes
Mus musculus [23] = assay: Antialzheimer activity in 5xFAD transgenic Alzheimer disease mouse model assessed as increase in SOD1 expression at 1 mg/kg/day by Western blot analysis
[24] = Displacement of [3H]clonidine from imidazoline I1 receptor low affinity site in human hypothalamic membranes measured after 30 mins by liquid scintillation counting spectrometry; format: cell membranes, Hypothalamus, Membrane
[25] = Acute toxicity in albino mouse assessed as effect on body weight at 100 mg/kg, ip; format: organism-based; conditions: in vivo
Mus musculus [26] = assay: Antialzheimer activity in 5xFAD transgenic Alzheimer disease mouse model assessed as decrease in aldehyde dehydrogenase 2 expression at 1 mg/kg/day by Western blot analysis
Cytochrome P450 3A4 [27] = target: T1, Cytochrome P450 3A4; assay: Inhibition of CYP3A4 (unknown origin) using as DBF as substrate at 10 uM; format: ADME
How it was run: as §3

[28] = Solubility of the compound in 99 % PBS buffer solution; format: physicochemical
[29] = Hypothermic effect in CD-1 mouse assessed as reduction in body temperature at 50 mg/kg, ip measured up to 3 hrs by rectal thermometric method; format: ADME, organism-based; conditions: in vivo
How it was run: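 Adult male and female CD-1 mice (n = 5 per group) given single i.p. doses (1, 5, 10, 20, 30, 50 mg/kg) or saline vehicle 2 ml/kg. Rectal temperature read with a digital probe before dosing and 1, 2 and 3 h after; change from basal value analysed by repeated measures ANOVA with Sidak's test.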

LN-229 = assay: Cytotoxicity against human LN-229 cells at 100 uM by real time IncuCyte proliferation assay; format: cell-based; conditions: ln-229, 100 µM
How it was run: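 Adherent lines (LN-229, Capan-1, HCT-116, NCI-H460) seeded at 500–1500 cells/well and treated after overnight attachment. Suspension lines (HL-60, K-562, Z-138, DND-41) seeded at 2500–5500 cells/well directly with compound. Highest concentration 100 μM; proliferation tracked by real-time IncuCyte imaging over 72 h at 37 °C.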

For Cl.c1ccc2oc(-c3ncc[nH]3)cc2c1, which pKi [1] is on record?
Its pKi is 6.

And the remaining at 6 h [2]?
Its remaining at 6 h is 57%.

And the remaining at 1 h [3]?
Its remaining at 1 h is 83%.

And the Activity (Mus musculus [4])?
The Activity was “Active”.

What about the Ki [5] of the same compound?
The Ki was 115 µM.

And the AUC(0-t) at 24 h [6]?
Its AUC(0-t) at 24 h is 2700 ng·h/mL.

And the fraction unbound [7]?
Its fraction unbound is 0.071.

And the pKi [8]?
Its pKi is 6.02.

What about the Activity (Mus musculus [9]) of the same compound?
Its Activity is 34%.

And the Papp [10]?
The Papp was 13.6 ×10⁻⁶ cm/s.

What about the solubility [11] of the same compound?
Its solubility is “Soluble”.

And the Activity (Mus musculus [12])?
Its Activity is “Active”.

What about the solubility [13] of the same compound?
Its solubility is 52.5 µM.

And the “inhibition (INH)” value (Cytochrome P450 2D6)?
Its value is “Not Active”.

And the fraction unbound [14]?
The fraction unbound was 0.16.

What about the “inhibition (INH)” value (Cytochrome P450 2C19) of the same compound?
The value was “Not Active”.

And the “inhibition (INH)” value (Cytochrome P450 3A4 [15])?
Its value is “Not Active”.

And the pKi [16]?
The pKi was 6.45.

And the Activity (Homo sapiens [17])?
Its Activity is 34%.

What about the remaining at 2 h [18] of the same compound?
Its remaining at 2 h is 77%.

And the pKi [19]?
The pKi was 6.67.

What about the remaining at 1 h [20] of the same compound?
Its remaining at 1 h is 58%.

And the AUC(0-inf) [21]?
Its AUC(0-inf) is 2600 ng·h/mL.

What about the Selectivity Index (Homo sapiens [22]) of the same compound?
Its Selectivity Index is 3090.

What about the Activity (Mus musculus [23]) of the same compound?
Its Activity is “Active”.

And the Ki [24]?
The Ki was 250 µM.

And the Activity [25]?
The Activity was “Non-Toxic”.

What about the Activity (Mus musculus [26]) of the same compound?
Its Activity is “Active”.

And the “inhibition (INH)” value (Cytochrome P450 3A4 [27])?
Its value is “Not Active”.

And the solubility [28]?
Its solubility is 52.5 µM.

And the Activity [29]?
Its Activity is “Toxic”.

What about the Activity (LN-229) of the same compound?
Its Activity is “Non-Toxic”.
